# According to ChEMBL document CHEMBL4422684, “Identification of novel lysine demethylase 5-selective inhibitors by inhibitor-based fragment merging strategy” (Bioorg Med Chem, 2019):
# The source made the active and inactive calls. No cut-off for these calls is given here.
# How the values were obtained:
# [1] = molecular target: T1, Histone lysine demethylase PHF8 (Homo sapiens, UniProt Q9UPP1); experiment: Inhibition of human N-terminal FLAG-tagged KDM7B (2 to 525 residues) expressed in baculovirus infected Sf9 insect cells at 25 uM using H3(1-21)K9(Me2)-GGK(Biotin)/2-OG as substrate measured after 1 hr by Alphalisa assay relative to control
# T1 sequence (Q9UPP1 whole entry, the tested form may be a part): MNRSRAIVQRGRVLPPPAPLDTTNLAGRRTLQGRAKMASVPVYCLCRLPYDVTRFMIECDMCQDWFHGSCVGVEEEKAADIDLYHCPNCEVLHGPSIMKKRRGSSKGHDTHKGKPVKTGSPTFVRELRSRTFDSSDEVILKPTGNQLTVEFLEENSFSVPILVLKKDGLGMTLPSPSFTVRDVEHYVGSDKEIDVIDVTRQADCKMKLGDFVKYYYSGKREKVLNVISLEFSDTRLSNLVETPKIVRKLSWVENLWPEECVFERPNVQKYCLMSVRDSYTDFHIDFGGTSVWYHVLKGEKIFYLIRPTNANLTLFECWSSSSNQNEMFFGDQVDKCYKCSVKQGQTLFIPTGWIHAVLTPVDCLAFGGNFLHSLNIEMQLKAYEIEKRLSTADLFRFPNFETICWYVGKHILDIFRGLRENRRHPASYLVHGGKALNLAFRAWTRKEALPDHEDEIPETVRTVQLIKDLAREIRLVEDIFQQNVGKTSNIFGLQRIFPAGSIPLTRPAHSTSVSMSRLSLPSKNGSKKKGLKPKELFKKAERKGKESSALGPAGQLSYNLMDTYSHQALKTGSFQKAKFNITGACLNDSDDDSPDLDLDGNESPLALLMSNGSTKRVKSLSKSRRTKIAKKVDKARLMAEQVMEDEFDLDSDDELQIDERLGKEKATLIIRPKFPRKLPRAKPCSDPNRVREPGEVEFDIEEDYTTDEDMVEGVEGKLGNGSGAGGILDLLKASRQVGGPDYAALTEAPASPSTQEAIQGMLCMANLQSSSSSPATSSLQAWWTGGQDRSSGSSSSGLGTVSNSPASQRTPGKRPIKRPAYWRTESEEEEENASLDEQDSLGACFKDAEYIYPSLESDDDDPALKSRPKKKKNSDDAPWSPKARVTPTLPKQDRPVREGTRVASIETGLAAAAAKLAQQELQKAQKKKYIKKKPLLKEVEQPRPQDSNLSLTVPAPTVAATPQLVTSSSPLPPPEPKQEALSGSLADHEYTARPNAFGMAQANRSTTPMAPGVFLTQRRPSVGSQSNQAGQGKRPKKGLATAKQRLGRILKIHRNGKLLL
# Summary of the method: (§1)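 AlphaLISA demethylase assay in 50 mM HEPES pH 7.5, 0.1% BSA, 0.01% Tween 20 with DMSO. Enzyme and inhibitor combined, then peptide plus 2-OG (50 µM), Fe(II) (5 µM) and ascorbate (100 µM) in the added mix; 1 h at room temperature with shaking.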
# A549 [2] = experiment: Inhibition of KDM4 in human A549 cells assessed as increase in H3K9me3 levels up to 25 uM after 48 hrs by Western blot analysis; type: cell-based
# Summary of the method: (§2)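 A549 cells (5 × 10^5 per 2 mL well, RPMI1640 with 10% heat-inactivated FBS) exposed 48 h to compounds at 1, 5 or 25 µM. SDS lysates normalised by BCA, separated on 5-20% SDS-PAGE, blotted to PVDF, blocked in 5% milk/TBS-T, probed for H3K4me3, H3K9me3, H3K27me3 and total H3, detected by HRP chemiluminescence.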
# A549 [3] = experiment: Inhibition of KDM6 in human A549 cells assessed as increase in […] levels up to 25 uM after 48 hrs by Western blot analysis; type: cell-based; summary of the method: as §2
# [4] = molecular target: T2, Lysine-specific demethylase 4A (Homo sapiens) (UniProt O75164); experiment: Inhibition of human N-terminal His-tagged KDM4A (1 to 350 residues) expressed in Escherichia coli at 25 uM using H3(21-44)-K36(Me3)-GK(Biotin)/2-OG as substrate measured after 1 hr by Alphalisa assay relative to control; summary of the method: as §1
# T2 sequence (whole entry): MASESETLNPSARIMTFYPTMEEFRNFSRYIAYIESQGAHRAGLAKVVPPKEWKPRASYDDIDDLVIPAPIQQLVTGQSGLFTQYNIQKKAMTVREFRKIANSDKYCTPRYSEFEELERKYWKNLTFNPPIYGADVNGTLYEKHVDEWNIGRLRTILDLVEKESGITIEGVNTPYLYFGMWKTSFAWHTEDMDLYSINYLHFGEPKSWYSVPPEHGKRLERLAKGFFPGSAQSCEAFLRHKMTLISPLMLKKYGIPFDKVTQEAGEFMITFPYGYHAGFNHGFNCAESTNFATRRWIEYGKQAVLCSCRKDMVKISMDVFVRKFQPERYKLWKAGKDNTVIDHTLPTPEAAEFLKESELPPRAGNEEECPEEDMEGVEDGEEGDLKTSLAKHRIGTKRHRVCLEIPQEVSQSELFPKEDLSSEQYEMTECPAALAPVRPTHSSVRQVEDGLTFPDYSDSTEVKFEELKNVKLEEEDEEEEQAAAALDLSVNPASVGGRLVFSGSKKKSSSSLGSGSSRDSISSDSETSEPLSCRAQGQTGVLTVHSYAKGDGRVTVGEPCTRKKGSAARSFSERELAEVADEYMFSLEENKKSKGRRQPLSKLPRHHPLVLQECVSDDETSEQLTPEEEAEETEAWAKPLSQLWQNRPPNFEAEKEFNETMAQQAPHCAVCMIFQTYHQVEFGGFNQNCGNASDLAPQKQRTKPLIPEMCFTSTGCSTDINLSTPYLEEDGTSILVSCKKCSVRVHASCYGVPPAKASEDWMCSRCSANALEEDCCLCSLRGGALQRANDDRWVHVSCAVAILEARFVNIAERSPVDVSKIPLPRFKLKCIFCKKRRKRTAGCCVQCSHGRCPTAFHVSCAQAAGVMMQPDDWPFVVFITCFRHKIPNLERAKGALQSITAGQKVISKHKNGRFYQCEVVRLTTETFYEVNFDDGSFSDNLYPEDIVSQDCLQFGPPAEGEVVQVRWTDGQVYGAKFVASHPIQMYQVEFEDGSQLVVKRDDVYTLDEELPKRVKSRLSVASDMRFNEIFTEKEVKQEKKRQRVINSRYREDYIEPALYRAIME
# [5] = molecular target: T3, Lysine-specific demethylase 6B (Homo sapiens, UniProt O15054); experiment: Inhibition of human C-terminal FLAG-tagged KDM6B (1043 to end residues) expressed in baculovirus infected Sf9 insect cells at 25 uM using H3(21-44)-K27(Me3)-GK(Biotin)/2-OG as substrate measured after 1 hr by Alphalisa assay relative to control; summary of the method: as §1
# T3 sequence (O15054 whole entry, the tested form may be a part): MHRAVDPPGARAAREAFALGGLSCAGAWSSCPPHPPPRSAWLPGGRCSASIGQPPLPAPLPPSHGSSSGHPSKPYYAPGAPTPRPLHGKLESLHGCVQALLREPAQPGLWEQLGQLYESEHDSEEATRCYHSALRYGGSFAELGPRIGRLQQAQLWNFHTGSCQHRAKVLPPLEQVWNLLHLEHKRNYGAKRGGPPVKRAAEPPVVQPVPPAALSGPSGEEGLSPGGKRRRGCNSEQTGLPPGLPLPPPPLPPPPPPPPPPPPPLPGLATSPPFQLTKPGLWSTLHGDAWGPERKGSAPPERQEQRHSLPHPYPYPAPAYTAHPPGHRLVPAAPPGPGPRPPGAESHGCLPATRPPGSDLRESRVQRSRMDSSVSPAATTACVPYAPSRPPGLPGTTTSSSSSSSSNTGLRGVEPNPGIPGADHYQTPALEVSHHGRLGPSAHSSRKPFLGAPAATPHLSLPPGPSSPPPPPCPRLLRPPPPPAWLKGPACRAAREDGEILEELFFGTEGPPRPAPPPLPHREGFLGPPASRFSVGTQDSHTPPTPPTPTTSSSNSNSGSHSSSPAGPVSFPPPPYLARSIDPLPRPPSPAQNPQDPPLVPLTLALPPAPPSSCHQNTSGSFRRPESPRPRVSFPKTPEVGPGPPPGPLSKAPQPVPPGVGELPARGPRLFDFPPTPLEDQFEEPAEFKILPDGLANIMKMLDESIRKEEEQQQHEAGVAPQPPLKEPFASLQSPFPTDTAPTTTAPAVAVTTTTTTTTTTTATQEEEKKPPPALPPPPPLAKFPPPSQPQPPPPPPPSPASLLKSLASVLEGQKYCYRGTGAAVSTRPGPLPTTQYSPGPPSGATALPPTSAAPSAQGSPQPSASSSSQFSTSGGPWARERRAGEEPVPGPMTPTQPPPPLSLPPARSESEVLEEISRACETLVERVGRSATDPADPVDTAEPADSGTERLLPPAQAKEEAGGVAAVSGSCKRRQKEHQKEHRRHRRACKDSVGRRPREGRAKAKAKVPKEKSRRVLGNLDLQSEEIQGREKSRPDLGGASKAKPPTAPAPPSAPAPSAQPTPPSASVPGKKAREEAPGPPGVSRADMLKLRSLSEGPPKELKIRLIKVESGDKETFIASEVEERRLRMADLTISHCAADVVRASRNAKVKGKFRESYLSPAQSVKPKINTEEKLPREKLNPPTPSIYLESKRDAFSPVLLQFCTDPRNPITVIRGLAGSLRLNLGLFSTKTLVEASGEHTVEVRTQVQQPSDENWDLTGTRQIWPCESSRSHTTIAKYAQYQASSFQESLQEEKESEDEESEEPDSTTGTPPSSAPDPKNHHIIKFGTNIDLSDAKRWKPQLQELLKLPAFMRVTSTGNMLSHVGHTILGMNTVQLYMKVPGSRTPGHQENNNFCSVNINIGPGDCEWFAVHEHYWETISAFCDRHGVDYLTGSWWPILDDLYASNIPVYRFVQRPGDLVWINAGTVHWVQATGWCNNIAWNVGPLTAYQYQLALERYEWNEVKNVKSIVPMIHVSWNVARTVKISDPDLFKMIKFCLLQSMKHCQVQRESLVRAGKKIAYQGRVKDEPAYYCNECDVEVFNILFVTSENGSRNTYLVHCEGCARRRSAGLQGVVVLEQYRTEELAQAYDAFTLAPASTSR
# [6] = molecular target: Lysine-specific demethylase 5A (Homo sapiens, UniProt P29375); experiment: Inhibition of human C-terminal FLAG-tagged KDM5A (1 to 1090 residues) expressed in baculovirus infected Sf9 insect cells at 25 uM using H3(1-21)K4(Me3)-GGK(Biotin)/2-OG as substrate measured after 1 hr by Alphalisa assay relative to control; summary of the method: as §1
# Lysine-specific demethylase 5A, sequence (P29375 whole entry, the tested form may be a part): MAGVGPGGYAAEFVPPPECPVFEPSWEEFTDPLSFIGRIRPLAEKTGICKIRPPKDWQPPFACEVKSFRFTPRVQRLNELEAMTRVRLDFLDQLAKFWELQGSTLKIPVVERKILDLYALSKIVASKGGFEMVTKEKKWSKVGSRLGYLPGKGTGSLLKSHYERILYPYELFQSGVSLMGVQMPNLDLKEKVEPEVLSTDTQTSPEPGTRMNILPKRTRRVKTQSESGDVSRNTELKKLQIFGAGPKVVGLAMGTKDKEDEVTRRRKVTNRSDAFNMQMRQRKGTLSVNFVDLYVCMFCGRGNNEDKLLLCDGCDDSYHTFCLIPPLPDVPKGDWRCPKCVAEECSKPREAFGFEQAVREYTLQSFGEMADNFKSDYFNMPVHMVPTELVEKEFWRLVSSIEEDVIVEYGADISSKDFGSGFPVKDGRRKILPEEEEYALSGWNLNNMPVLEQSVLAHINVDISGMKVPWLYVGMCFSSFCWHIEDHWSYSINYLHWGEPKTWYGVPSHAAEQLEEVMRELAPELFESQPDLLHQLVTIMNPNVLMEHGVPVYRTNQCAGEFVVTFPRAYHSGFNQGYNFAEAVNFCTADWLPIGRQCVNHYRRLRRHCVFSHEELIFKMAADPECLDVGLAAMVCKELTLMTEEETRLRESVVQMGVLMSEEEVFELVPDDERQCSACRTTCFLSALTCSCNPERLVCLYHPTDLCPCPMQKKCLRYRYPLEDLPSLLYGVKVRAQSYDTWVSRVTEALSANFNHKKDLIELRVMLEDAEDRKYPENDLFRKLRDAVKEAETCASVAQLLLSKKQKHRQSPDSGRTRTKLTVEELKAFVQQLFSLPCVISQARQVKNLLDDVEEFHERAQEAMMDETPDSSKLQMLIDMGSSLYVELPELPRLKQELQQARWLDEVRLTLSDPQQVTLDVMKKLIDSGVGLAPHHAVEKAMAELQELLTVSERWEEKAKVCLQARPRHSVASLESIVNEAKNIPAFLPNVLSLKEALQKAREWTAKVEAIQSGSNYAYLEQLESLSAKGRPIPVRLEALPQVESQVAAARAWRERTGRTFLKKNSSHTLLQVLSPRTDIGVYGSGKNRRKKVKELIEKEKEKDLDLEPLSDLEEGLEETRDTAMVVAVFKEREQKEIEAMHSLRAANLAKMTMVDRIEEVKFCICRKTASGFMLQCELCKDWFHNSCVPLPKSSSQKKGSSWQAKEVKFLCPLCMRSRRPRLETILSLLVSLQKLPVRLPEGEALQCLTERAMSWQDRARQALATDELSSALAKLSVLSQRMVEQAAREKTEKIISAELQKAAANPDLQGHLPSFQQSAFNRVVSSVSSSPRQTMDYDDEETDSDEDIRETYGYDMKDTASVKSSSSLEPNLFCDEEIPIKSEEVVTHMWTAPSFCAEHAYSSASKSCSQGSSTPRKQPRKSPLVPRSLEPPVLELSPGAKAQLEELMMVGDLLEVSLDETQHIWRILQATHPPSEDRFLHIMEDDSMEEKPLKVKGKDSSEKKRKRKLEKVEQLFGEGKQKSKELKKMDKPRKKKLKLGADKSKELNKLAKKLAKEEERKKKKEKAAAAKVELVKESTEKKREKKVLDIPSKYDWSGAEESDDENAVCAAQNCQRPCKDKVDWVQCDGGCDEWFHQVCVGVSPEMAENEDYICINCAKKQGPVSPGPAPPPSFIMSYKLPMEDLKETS
# [7] = molecular target: T3, Lysine-specific demethylase 6B; experiment: Inhibition of human C-terminal FLAG-tagged KDM6B (1043 to end residues) expressed in baculovirus infected Sf9 insect cells using H3(21-44)-K27(Me3)-GK(Biotin)/2-OG as substrate measured after 1 hr by Alphalisa assay; summary of the method: as §1
# [8] = molecular target: T1, Histone lysine demethylase PHF8; experiment: Inhibition of human N-terminal FLAG-tagged KDM7B (2 to 525 residues) expressed in baculovirus infected Sf9 insect cells using H3(1-21)K9(Me2)-GGK(Biotin)/2-OG as substrate measured after 1 hr by Alphalisa assay; summary of the method: as §1
Compound,inhibition [1],inhibition (A549 [2]),inhibition (A549 [3]),inhibition [4],inhibition [5],inhibition [6],IC50 [7],IC50 [8]
CCCCCCN(C)CCc1ccc(-c2[nH]c3c(C#N)cnn3c(=O)c2C(C)C)cc1,11.8%,inactive,inactive,32.4%,,,,
CC(C)c1c(-c2ccccc2)[nH]c2c(C#N)cnn2c1=O,,,,35.9%,69.1%,100%,14.3 µM,
CCCCCN(C)CCCCC(=O)N(O)CCC(=O)O,,,,,,89.9%,,
CCCCCCN(C)Cc1ccc(-c2[nH]c3c(C#N)cnn3c(=O)c2C(C)C)cc1,12.1%,inactive,inactive,,,,> 50 µM,> 50 µM
